Measured values reported in publication PMC6044853 (ACS Omega, 2017).
In brackets after ≈: the same amount, converted by molar mass.

Legend:
S. aureus FtsZ [1] = molecular target: T1, S. aureus FtsZ (Staphylococcus aureus, UniProt P0A031); assay: GTPase hydrolysis activity assay; assay type: biochemical; settings: read-out: inhibition of GTPase hydrolysis activity
T1 sequence (P0A031 1-390): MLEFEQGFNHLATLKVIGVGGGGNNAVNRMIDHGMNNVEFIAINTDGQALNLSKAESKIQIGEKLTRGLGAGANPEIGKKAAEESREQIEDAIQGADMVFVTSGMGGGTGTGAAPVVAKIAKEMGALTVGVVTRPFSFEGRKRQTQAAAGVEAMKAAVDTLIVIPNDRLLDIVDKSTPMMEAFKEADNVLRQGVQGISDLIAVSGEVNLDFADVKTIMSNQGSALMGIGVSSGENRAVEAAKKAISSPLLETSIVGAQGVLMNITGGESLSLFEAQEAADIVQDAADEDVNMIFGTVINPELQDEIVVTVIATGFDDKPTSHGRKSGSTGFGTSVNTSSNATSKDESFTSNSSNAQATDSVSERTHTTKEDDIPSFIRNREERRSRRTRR

[2] = tested on: S. aureus strain ATCC 29213; assay: MIC, broth microdilution; assay type: cell-based, Staphylococcus aureus; settings: S. aureus 29213; Table 1
Procedure, shortened: (§1)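 Broth microdilution per CLSI guidelines. MIC is the lowest concentration preventing visible bacterial growth. MIC is reported in μg/mL, with S. aureus values also converted to μM.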

S. aureus ATCC 43300 = assay: MIC, clinical isolate strain 5; assay type: cell-based; settings: Staphylococcus aureus, ATCC43300, read-out: MIC strain 5
Procedure, shortened: as §1

[3] = tested on: green fluorescent protein-tagged FtsZ in B. subtilis 168; assay: Z-ring visualization of B. subtilis 168; assay type: cell-based, Bacillus subtilis
Procedure, shortened: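 B. subtilis 168 expressing functional GFP-tagged FtsZ is treated with compound or DMSO. Z-ring formation is imaged by fluorescence microscopy alongside matching phase-contrast images.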

S. aureus FtsZ [4] = molecular target: T1, S. aureus FtsZ; assay: STD NMR study; assay type: binding
Procedure, shortened: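 Saturation transfer difference NMR with purified S. aureus FtsZ at 600 MHz and 298 K. For group epitope mapping, each proton's STD signal is integrated relative to the strongest STD signal, set to 100%.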

B. subtilis 168 [5] = assay: Bacterial morphology of B. subtilis 168; assay type: cell-based, Bacillus subtilis; settings: sublethal concentration; DMSO-treated cells < 5 μm
[6] = Solubility in aqueous medium; assay type: physicochemical; settings: precipitation in aqueous medium at >80 μM
G. mellonella larvae = assay: Toxicity in G. mellonella larvae; assay type: in vivo, Galleria mellonella; settings: 50 and 100 mg/kg in 50% PEG in saline, injected, 48 h
Procedure, shortened: (§2)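 G. mellonella model: groups of 10 last-instar larvae weighing 200–300 mg, held at 37 °C. Test compound is dissolved in 50% PEG in saline (0 [vehicle], 50, 100 mg/kg) and injected into the last left proleg with a Hamilton syringe. Mortality is scored every 12 h for 48 h. Survival is analysed by log rank and χ² test (1 degree of freedom), with three independent experiments.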

USA300 #757 = assay: MIC, clinical isolate strain 7; assay type: cell-based; settings: Staphylococcus aureus, USA300, read-out: MIC strain 7
Procedure, shortened: as §1

[7] = tested on: E. coli strain ATCC 25922; assay: MIC, broth microdilution; assay type: cell-based; settings: Escherichia coli, ATCC25922, read-out: MIC E. coli
Procedure, shortened: as §1

S. aureus ATCC 29247 = assay: MIC, clinical isolate strain 1; assay type: cell-based; settings: Staphylococcus aureus, ATCC29247, read-out: MIC strain 1
Procedure, shortened: as §1

[8] = tested on: G. mellonella larvae infected with MRSA ATCC 43300; assay: Antimicrobial efficacy in G. mellonella model of infection; assay type: in vivo, Galleria mellonella; settings: 2.5 × 10^6 CFU/larva MRSA ATCC 43300
Procedure, shortened: as §2

USA300 #2690 = assay: MIC, clinical isolate strain 9; assay type: cell-based; settings: Staphylococcus aureus, USA300, read-out: MIC strain 9
Procedure, shortened: as §1

USA300 #417 = assay: MIC, clinical isolate strain 6; assay type: cell-based; settings: Staphylococcus aureus, USA300, read-out: MIC strain 6
Procedure, shortened: as §1

USA300 #1799 = assay: MIC, clinical isolate strain 8; assay type: cell-based; settings: Staphylococcus aureus, USA300, read-out: MIC strain 8
Procedure, shortened: as §1

B. subtilis 168 [9] = assay: MIC, B. subtilis 168; assay type: cell-based; settings: Bacillus subtilis, 168, read-out: MIC B. subtilis 168
S. aureus FtsZ [10] = molecular target: T1, S. aureus FtsZ; assay: Light scattering assay of FtsZ polymerization; assay type: biochemical; settings: 30 μM compound, vs 1% DMSO vehicle

Compound | inhibition at 50 µM (S. aureus FtsZ [1]) | inhibition at 75 µM (S. aureus FtsZ [1]) | MIC S. aureus [2] | MIC S. aureus, number in parentheses calculated in μM [2] | MIC (S. aureus ATCC 43300) | Z-ring localization [3] | binding to FtsZ protein by STD NMR (S. aureus FtsZ [4]) | average cell length (B. subtilis 168 [5]) | compound solubility [6] | toxicity to G. mellonella larvae (survival) (G. mellonella larvae) | MIC (USA300 #757) | MIC [7] | MIC (S. aureus ATCC 29247) | survival time of infected larvae ([8]; 50 mg/kg) | survival rate of infected larvae ([8]; 100 mg/kg, 48 h) | MIC (USA300 #2690) | MIC (USA300 #417) | MIC (USA300 #1799) | MIC (B. subtilis 168 [9]) | inhibition of FtsZ polymerization (S. aureus FtsZ [10])
CCC(CC)c1cc(CCN2CCCN(Cc3ccc(C(F)(F)F)cc3)CC2)nc(-c2ccncc2)n1 [14av_amine16, 1-(2-(6-(Pentan-3-yl)-2-(pyridin-4-yl)pyrimidin-4-yl)ethyl)-4-(4-(trifluoromethyl)benzyl)-1,4-diazepane] | ~20% | ~25% | 4 µg/mL (≈ 7.82 µM) | 8 µM (≈ 4.09 µg/mL) | 6 µg/mL (≈ 11.7 µM) | obvious mislocalization of the Z-ring | binds to FtsZ protein | > 20 μm | poor compound solubility | did not kill the G. mellonella larvae | 6 µg/mL (≈ 11.7 µM) | > 64 µg/mL | 4 µg/mL (≈ 7.82 µM) | 36 h | 20% | 6 µg/mL (≈ 11.7 µM) | 6 µg/mL (≈ 11.7 µM) | 6 µg/mL (≈ 11.7 µM) | 12 µM (≈ 6.14 µg/mL) | complete inhibition
COc1cccc(OC)c1C(=O)N[C@@H]1C(=O)N2[C@@H]1SC(C)(C)[C@@H]2C(=O)O [methicillin, reference compound] |  |  |  |  | > 64 µg/mL |  |  |  |  |  | 64 µg/mL (≈ 168 µM) |  |  |  |  |  | > 64 µg/mL | 64 µg/mL (≈ 168 µM) |  | 
